Active and inactive are the calls of the source. The rule behind the calls is not given here.
Key:
[1] = Induction of tubulin depolymerization in rat A-10 cells after 18 hrs by indirect immunofluorescence method; type: cell-based
Procedure, shortened: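 A-10 cells exposed to a wide range of concentrations. Microtubules stained by indirect immunofluorescence, with nuclei counterstained. The percentage of depolymerized cellular microtubules is estimated visually. EC50, the concentration giving 50% loss of cellular microtubules, is found by linear regression.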

HeLa [2] = experiment: Antiproliferative activity against human HeLa cells expressing wild type beta3 tubulin after 48 hrs by SRB assay; type: functional, cell-based
Procedure, shortened: (§1)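 Cell growth measured by sulforhodamine B assay across a concentration range. IC50 is taken from the dose-response curves, as mean ± SD of at least 3 independent experiments, each run in triplicate. HeLa WT-βIII cells express βIII tubulin. SK-OV-3 MDR-1-M6/6 cells are the P-glycoprotein-expressing isogenic partner of parental SK-OV-3.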

HeLa [3] = experiment: Antiproliferative activity against human HeLa cells after 48 hrs by SRB assay; type: functional, cell-based; procedure, shortened: as §1
SK-OV-3 = experiment: Antiproliferative activity against human SKOV3 cells after 48 hrs by SRB assay; type: functional, cell-based; details: SK-OV-3, 48 h; procedure, shortened: as §1
MDA-MB-435 [4] = experiment: Antiproliferative activity against human MDA-MB-435 cells after 48 hrs by SRB assay; type: functional, cell-based; details: MDA-MB-435, 48 h; procedure, shortened: as §1
[5] = Antiproliferative activity against human SKOV3-MDR1-M6/6 cells after 48 hrs by SRB assay; type: functional, cell-based; details: SKOV3-MDR1-M6/6, 48 h; procedure, shortened: as §1
HeLa [6] = experiment: Resistance index, ratio of IC50 for human HeLa cells expressing wild type beta3 tubulin to IC50 for human HeLa cells; type: functional
Procedure, shortened: (§2)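 Relative resistance is the SRB IC50 in the expressing line divided by the IC50 in the isogenic parental line. The pairs are HeLa WT-βIII over HeLa (βIII tubulin) and SK-OV-3 MDR-1-M6/6 over SK-OV-3 (P-glycoprotein).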

[7] = Resistance index, ratio of IC50 for human SKOV3-MDR1-M6/6 cells to IC50 for human SKOV3 cells; type: functional; procedure, shortened: as §2
MDA-MB-435 [8] = experiment: Antitumor activity against human MDA-MB-435 cells xenografted in athymic nude mouse assessed as tumor growth inhibition at 20 mg/kg, ip administered on day 2,4,6,8, and 11 measured on day 14; type: functional, organism-based
Procedure, shortened: (§3)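 Female athymic nude mice, six weeks old, bearing bilateral MDA-MB-435 xenografts averaging 200 mm3 at the start of treatment. […] Body weight recorded twice weekly through day 14. Tumor volumes analysed by 2-way ANOVA with Dunnett's post-hoc test.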

Mus musculus [9] = experiment: Toxicity in athymic nude mouse xenografted with human MDA-MB-435 cells assessed as body weight loss at 20 mg/kg, ip administered on day 2, 4, 6, 8 and 11 measured on day 14; type: organism-based; details: in vivo; procedure, shortened: as §3
MDA-MB-435 [10] = experiment: Antitumor activity against human MDA-MB-435 cells xenografted in athymic nude mouse assessed as reduction in mean tumor mass at 75 mg/kg, ip administered daily for 9 days measured on day 14; type: functional, organism-based
Procedure, shortened: (§4)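 Six-week-old female athymic nude mice implanted bilaterally with MDA-MB-435 cells. Dosing starts when tumors average 200 mm3. Drug given at 75 mg/kg/dose i.p. daily on days 0–8, solubilized in 2:1 Tween80:DMSO and diluted into PBS. Mice weighed twice weekly. On day 14, tumors excised and weighed and compared with control by unpaired two-tailed Student's t-test. Tumor volumes analysed by 2-way ANOVA with Dunnett's test.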

MDA-MB-435 [11] = experiment: Antitumor activity against human MDA-MB-435 cells xenografted in athymic nude mouse assessed as tumor growth inhibition at 75 mg/kg, ip administered daily for 9 days measured on day 14; type: functional, organism-based; procedure, shortened: as §4
Mus musculus [12] = experiment: Toxicity in athymic nude mouse xenografted with human MDA-MB-435 cells assessed as overt toxicity at 75 mg/kg, ip administered daily for 9 days measured on day 14; type: organism-based; details: in vivo, 216 h; procedure, shortened: as §4

| SMILES | EC50 [1] [µM] | IC50 (HeLa [2]) [µM] | IC50 (HeLa [3]) [µM] | IC50 (SK-OV-3) [µM] | IC50 (MDA-MB-435 [4]) [µM] | IC50 [5] [µM] | Ratio IC50 (HeLa [6]) | Ratio IC50 [7] | TGI (MDA-MB-435 [8]) | Activity (Mus musculus [9]) [%] | Activity (MDA-MB-435 [10]) | TGI (MDA-MB-435 [11]) | Activity (Mus musculus [12]) |
| --- | --- | --- | --- | --- | --- | --- | --- | --- | --- | --- | --- | --- | --- |
| CCOC(=O)c1[nH]c(/C=N\O)c(-c2ccc(OC)c(OC)c2OC)c1Br | 0.108 | 0.0313 | 0.0294 | 0.0337 | 0.0253 | 0.0496 | 1.1 | 1.5 |  |  |  |  |  |
| CC(=O)O[C@H]1C(=O)[C@@]2(C)[C@H]([C@H](OC(=O)c3ccccc3)[C@]3(O)C[C@H](OC(=O)[C@H](O)[C@@H](NC(=O)c4ccccc4)c4ccccc4)C(C)=C1C3(C)C)[C@]1(OC(C)=O)CO[C@@H]1C[C@@H]2O [PACLITAXEL] |  | 0.0211 | 0.0015 |  | 0.002 | 2.33 |  |  | Active | 2.5 |  |  |  |
| CCOC(=O)c1[nH]c(Br)c(-c2ccc(OC)c(OC)c2OC)c1Br | 0.037 | 0.0157 | 0.0129 | 0.0152 | 0.0104 | 0.0106 | 1.2 | 0.7 |  |  |  |  |  |
| CCOC(=O)c1[nH]c(C=NO)c(-c2ccc(OC)c(OC)c2OC)c1Br (mixture of isomers) | 0.0092 | 0.0041 | 0.005 | 0.0053 | 0.0027 | 0.0066 | 0.9 | 1.2 |  |  | Active | Active | Non-Toxic |
| CCOC(=O)c1[nH]c(Cl)c(-c2ccc(OC)c(OC)c2OC)c1Cl | 1 | 0.14 | 0.131 | 0.21 | 0.116 | 0.14 | 1.1 | 0.67 |  |  |  |  |  |
| CCOC(=O)c1[nH]c(/C=N/O)c(-c2ccc(OC)c(OC)c2OC)c1Br | 0.056 | 0.025 | 0.018 | 0.0231 | 0.014 | 0.0416 | 1.4 | 1.8 |  |  |  |  |  |
| CCOC(=O)c1[nH]c(C#N)c(-c2ccc(OC)c(OC)c2OC)c1Br | 0.088 | 0.0261 | 0.0206 | 0.0262 | 0.0196 | 0.0422 | 1.3 | 1.6 |  |  |  |  |  |

Reference: ChEMBL document CHEMBL4033654, “Ortho group activation of a bromopyrrole ester in Suzuki-Miyaura cross-coupling reactions: Application to the synthesis of new microtubule depolymerizing agents with potent cytotoxic activities” (Bioorg Med Chem, 2017)
